According to ChEMBL document CHEMBL4325919, “3,5-Disubstituted-indole-7-carboxamides as IKKβ Inhibitors: Optimization of Oral Activity via the C3 Substituent” (ACS Med Chem Lett, 2018):
Converted amounts (≈) assume the structure as drawn. Blank lines part the entries; values can stand above or below the molecule they belong to.

Legend:
[1] = biological target: T1, Inhibitor of nuclear factor kappa-B kinase subunit beta (Homo sapiens, UniProt O14920); test: Inhibition of recombinant human C-terminal GST-tagged IKKbeta (1 to 737 residues) expressed in baculovirus expression system using GST-IkBalpha substrate measured after 30 mins by TR-FRET assay
T1 sequence (O14920 whole entry): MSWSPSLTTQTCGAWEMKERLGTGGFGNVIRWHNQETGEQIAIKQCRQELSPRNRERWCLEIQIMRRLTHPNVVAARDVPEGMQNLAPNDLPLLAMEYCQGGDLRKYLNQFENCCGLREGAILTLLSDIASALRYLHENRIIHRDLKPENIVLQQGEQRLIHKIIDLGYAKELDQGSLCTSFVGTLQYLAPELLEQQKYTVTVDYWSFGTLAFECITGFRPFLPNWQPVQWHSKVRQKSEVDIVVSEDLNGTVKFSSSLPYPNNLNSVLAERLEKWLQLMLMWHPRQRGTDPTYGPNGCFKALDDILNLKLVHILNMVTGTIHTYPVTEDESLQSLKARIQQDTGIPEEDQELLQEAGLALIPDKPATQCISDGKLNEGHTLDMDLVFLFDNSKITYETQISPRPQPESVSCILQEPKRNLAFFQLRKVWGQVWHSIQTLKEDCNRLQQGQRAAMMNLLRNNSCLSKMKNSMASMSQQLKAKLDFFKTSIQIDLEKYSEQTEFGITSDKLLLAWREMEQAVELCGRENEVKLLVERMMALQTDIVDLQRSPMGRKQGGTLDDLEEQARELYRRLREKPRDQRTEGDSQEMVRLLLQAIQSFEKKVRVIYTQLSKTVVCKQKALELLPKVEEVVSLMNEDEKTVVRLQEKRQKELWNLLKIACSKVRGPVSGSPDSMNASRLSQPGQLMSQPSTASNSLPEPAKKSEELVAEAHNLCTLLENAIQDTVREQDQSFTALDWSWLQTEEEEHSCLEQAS
Outline: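 IKK pIC50 values are the mean of more than 2 determinations unless noted otherwise. Compounds were tested as racemic mixtures.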

[2] = Oral bioavailability in Sprague-Dawley rat at 2.1 mg/kg; format: ADME, organism-based; details: in vivo
Outline: (§1)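 Male Sprague Dawley rats, n=2 (n=3 for one compound). The i.v. leg used 5% DMSO with 20% Cavitron and the oral leg 5% DMSO with 6% Cavitron. Oral doses were 2 mg/kg, or 2.1 mg/kg where stated. The i.v. dose was 1 mg/kg. Clearance is plasma clearance.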

[3] = Plasma clearance in Sprague-Dawley rat at 2.1 mg/kg, po or 1 mg/kg, iv; format: ADME, organism-based; outline: as §1
[4] = AUC in Sprague-Dawley rat at 2.1 mg/kg, po; format: ADME, organism-based; details: in vivo; outline: as §1
[5] = Volume of distribution at steady state in Sprague-Dawley rat at 2.1 mg/kg, po or 1 mg/kg, iv; format: ADME, organism-based; details: in vivo, read-out: Vdss; outline: as §1
[6] = Half life in Sprague-Dawley rat at 2.1 mg/kg, po or 1 mg/kg, iv; format: ADME, organism-based; details: in vivo; outline: as §1
[7] = Kinetic aqueous solubility of the compound by UV-HPLC analysis; format: physicochemical; details: buffer; read-out: Kinetic_solubility
[8] = Permeability of the compound by PAMPA; format: ADME; details: read-out: permeability
[9] = biological target: T1, Inhibitor of nuclear factor kappa-B kinase subunit beta; test: Inhibition of IKKbeta in human CD14-positive monocytes assessed as reduction in LPS-stimulated TNFalpha secretion preincubated for 30 mins followed by LPS stimulation and measured after 24 hrs by Alpha screen assay; format: cell-based
[10] = Plasma clearance in Sprague-Dawley rat at 2 mg/kg, po or 1 mg/kg, iv; format: ADME, organism-based; outline: as §1
[11] = Half life in Sprague-Dawley rat at 2 mg/kg, po or 1 mg/kg, iv; format: ADME, organism-based; details: in vivo; outline: as §1
[12] = Volume of distribution at steady state in Sprague-Dawley rat at 2 mg/kg, po or 1 mg/kg, iv; format: ADME, organism-based; details: in vivo, read-out: Vdss; outline: as §1
[13] = AUC in Sprague-Dawley rat at 2 mg/kg, po; format: ADME, organism-based; details: in vivo; outline: as §1
[14] = Oral bioavailability in Sprague-Dawley rat at 2 mg/kg; format: ADME, organism-based; details: in vivo; outline: as §1
[15] = Plasma clearance in Beagle dog at 2.03 mg/kg, po or 1.11 mg/kg, iv; format: ADME, organism-based, Canis lupus familiaris
Outline: (§2)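 Male Beagle dogs, n=3. Vehicles were 5% DMSO with 20% Cavitron for i.v. dosing at 1.11 mg/kg and 5% DMSO with 6% Cavitron for oral dosing at 2.03 mg/kg. Derived values were plasma clearance, steady-state volume of distribution, half-life and oral bioavailability.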

[16] = Volume of distribution at steady state in Beagle dog at 2.03 mg/kg, po or 1.11 mg/kg, iv; format: ADME, organism-based, Canis lupus familiaris; details: in vivo, read-out: Vdss; outline: as §2
[17] = Kinetic aqueous solubility of the compound by chemiluminescent nitrogen detection assay; format: physicochemical; details: buffer; read-out: Kinetic_solubility
[18] = test system: Canis familiaris; test: Anti-inflammatory activity in inhaled LPS-induced Beagle dog lung neutrophilia model assessed as inhibition of LPS-induced increase in neutrophils in bronchoalveolar lavage administered orally 30 mins prior to LPS instillation and measured after […] by diff quick staining based hemocytometric method; format: functional; details: Canis lupus familiaris, po
[19] = AUC in Beagle dog at 2.03 mg/kg, po; format: ADME, organism-based, Canis lupus familiaris; details: in vivo; outline: as §2
[20] = Oral bioavailability in Beagle dog at 2.03 mg/kg; format: ADME, organism-based, Canis lupus familiaris; details: in vivo; outline: as §2
[21] = test system: Rattus norvegicus; test: Anti-inflammatory activity in LPS-induced Lewis rat inflammation model assessed as inhibition of LPS-induced TNFalpha secretion in blood administered orally 30 mins prior to LPS challenge and measured after 2 hrs by ELISA; format: functional; details: po
[22] = Half life in Beagle dog at 2.03 mg/kg, po or 1.11 mg/kg, iv; format: ADME, organism-based, Canis lupus familiaris; details: in vivo; outline: as §2

IC50 [1]: 39.8 nM
Structure (SMILES): NC(=O)c1cc(-c2ccccc2)cc2c([C@H]3C[C@H]4CC[C@@H](C3)S4(=O)=O)c[nH]c12

bioavailability [2]: 46%
IC50 [1]: 10 nM
clearance [3]: 7.43 mL/min/kg
AUC [4]: 2080 ng·h/mL
Vd [5]: 0.84 L/kg
half-life [6]: 1.75 h
solubility kinetic [7]: 8 µM (≈ 3.64 µg/mL)
Papp [8]: 27 ×10⁻⁶ cm/s
IC50 [9]: 500 nM
Structure (SMILES): CN(C)CCS(=O)(=O)N1CCC(c2c[nH]c3c(C(N)=O)cc(-c4ccccc4)cc23)CC1

IC50 [1]: 15.8 nM
solubility kinetic [7]: 173 µM (≈ 85.9 µg/mL)
Papp [8]: 20 ×10⁻⁶ cm/s
IC50 [9]: 190 nM
Structure (SMILES): CCN(CC)CCCS(=O)(=O)N1CCC(c2c[nH]c3c(C(N)=O)cc(-c4ccccc4)cc23)CC1

IC50 [1]: 79.4 nM
Structure (SMILES): NC(=O)c1cc(-c2ccccc2)cc2c(C3CCCC(=O)C3)c[nH]c12 (stereo not given)

IC50 [1]: 63.1 nM
Structure (SMILES): CS(=O)(=O)CCc1c[nH]c2c(C(N)=O)cc(-c3ccccc3)cc12

IC50 [1]: 20 nM
Structure (SMILES): CC1(C)CC(c2c[nH]c3c(C(N)=O)cc(-c4ccccc4)cc23)NC1=O (stereo not given)

IC50 [1]: 200 nM
Structure (SMILES): CC1(C)CC(=O)NC1c1c[nH]c2c(C(N)=O)cc(-c3ccccc3)cc12 (stereo not given)

IC50 [1]: 501 nM
Structure (SMILES): CN1C(=O)CCC1c1c[nH]c2c(C(N)=O)cc(-c3ccccc3)cc12 (stereo not given)

IC50 [1]: 12.6 nM
clearance [10]: 23.5 mL/min/kg
half-life [11]: 2.2 h
Vd [12]: 3.7 L/kg
AUC [13]: 1270 ng·h/mL
bioavailability [14]: 47.4%
Papp [8]: 28 ×10⁻⁶ cm/s
IC50 [9]: 50 to 810 nM
Structure (SMILES): NC(=O)c1cc(-c2ccc(F)cc2)cc2c(C3CCS(=O)(=O)CC3)c[nH]c12

IC50 [1]: 7.94 nM
clearance [10]: 13.2 mL/min/kg
clearance [15]: 1.86 mL/min/kg
Vd [16]: 2.87 L/kg
half-life [11]: 4.5 h
Vd [12]: 4.7 L/kg
solubility kinetic [17]: 32 µM (≈ 13.3 µg/mL)
AUC [13]: 1960 ng·h/mL
bioavailability [14]: 94.1%
AUC [19]: 8200 ng·h/mL
bioavailability [20]: 65.3%
Papp [8]: 28.3 ×10⁻⁶ cm/s
half-life [22]: 20.9 h
IC50 [9]: 130 nM
Structure (SMILES): CC1(C)C[C@H](c2c[nH]c3c(C(N)=O)cc(-c4ccc(F)cc4)cc23)CCS1(=O)=O
ED50 [18]: 1.8 µmol/kg
ED50 [21]: 21.7 µmol/kg

IC50 [1]: 100 nM
Structure (SMILES): NC(=O)c1cc(-c2ccccc2)cc2c(C3CCS(=O)(=O)C3)c[nH]c12 (stereo not given)

IC50 [1]: 7.94 nM
clearance [10]: 51.1 mL/min/kg
half-life [11]: 2.34 h
Vd [12]: 7.2 L/kg
solubility kinetic [17]: 39 µM (≈ 15.5 µg/mL)
AUC [13]: 1430 ng·h/mL
bioavailability [14]: 115%
Papp [8]: 33 ×10⁻⁶ cm/s
IC50 [9]: 110 nM
Structure (SMILES): CC1(C)CC(c2c[nH]c3c(C(N)=O)cc(-c4ccccc4)cc23)CCS1(=O)=O (stereo not given)

IC50 [1]: 158 nM
Structure (SMILES): NC(=O)c1cc(-c2ccccc2)cc2c(C3CCCS(=O)(=O)C3)c[nH]c12 (stereo not given)

IC50 [1]: 10 nM
clearance [10]: 35 mL/min/kg
clearance [15]: 23.6 mL/min/kg
Vd [16]: 1.54 L/kg
half-life [11]: 1.58 h
Vd [12]: 2.8 L/kg
AUC [13]: 904 ng·h/mL
bioavailability [14]: 97%
solubility kinetic [7]: 130 µM (≈ 47.9 µg/mL)
AUC [19]: 753 ng·h/mL
bioavailability [20]: 52.6%
Papp [8]: 27.7 ×10⁻⁶ cm/s
half-life [22]: 0.949 h
IC50 [9]: 80 nM
Structure (SMILES): NC(=O)c1cc(-c2ccccc2)cc2c(C3CCS(=O)(=O)CC3)c[nH]c12
ED50 [18]: 2.9 µmol/kg
ED50 [21]: 7.6 µmol/kg
